ChEMBL document CHEMBL1782042, “Efficient microwave-assisted synthesis and antitumor activity of novel 4,4'-methylenebis[2-(3-aryl-4,5-dihydro-1H-pyrazol-5-yl)phenols]” (Eur J Med Chem, 2011)

Experiments:
HCT-15 = experiment: Anticancer activity against human HCT15 cells after 48 hrs by sulforhodamine B assay; assay type: functional; details: HCT-15, 48 h
How it was run: (§1)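 NCI 60-cell-line in vitro screen, second stage: five concentration levels (100, 10, 1.0, 0.1 and 0.01 μM) with 48 h continuous drug exposure. Cell growth was estimated by sulforhodamine B protein staining. GI50 is the drug concentration that gives a 50% reduction in net protein increase relative to control cells over the incubation.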

UO-31 [1] = experiment: Cytotoxicity against human UO31 cells; assay type: cell-based
How it was run: (§2)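 NCI 60 human tumour cell line screen; five concentration levels (100, 10, 1.0, 0.1 and 0.01 μM), 48 h continuous drug exposure. Cell growth estimated by sulforhodamine B (SRB) protein staining. GI50 taken as the drug concentration giving a 50% reduction in net protein increase relative to control cells over the incubation.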

MCF7 [2] = experiment: Cytotoxicity against human MCF7 cells; assay type: cell-based
How it was run: (§3)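 NCI 60 human tumour cell line screen, second stage at five concentrations (100, 10, 1.0, 0.1 and 0.01 μM). Continuous drug exposure for 48 h, with cell growth estimated by sulforhodamine B protein staining. GI50 is the drug concentration giving a 50% reduction in net protein increase relative to control cells over the incubation.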

Hs-578T [3] = experiment: Cytotoxicity against human Hs578T cells; assay type: cell-based; how it was run: as §3
BT-549 [4] = experiment: Cytotoxicity against human BT549 cells; assay type: cell-based; how it was run: as §3
T47D [5] = experiment: Cytotoxicity against human T47D cells; assay type: cell-based; how it was run: as §2
MDA-MB-468 [6] = experiment: Cytotoxicity against human MDA-MB-468 cells; assay type: cell-based; how it was run: as §3
SW-620 = experiment: Anticancer activity against human SW620 cells after 48 hrs by sulforhodamine B assay; assay type: functional; details: SW-620, 48 h
How it was run: (§4)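 NCI 60-cell-line screen, second stage. Five concentration levels (100, 10, 1.0, 0.1 and 0.01 μM), 48 h continuous drug exposure. Cell growth was estimated by sulforhodamine B protein staining. GI50 is the concentration giving a 50% reduction in net protein increase relative to control cells over the drug incubation. Compounds entered this stage after an earlier single-dose screen.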

SNB-19 = experiment: Anticancer activity against human SNB19 cells after 48 hrs by sulforhodamine B assay; assay type: functional; details: SNB-19, 48 h; how it was run: as §1
SNB-75 = experiment: Anticancer activity against human SNB75 cells after 48 hrs by sulforhodamine B assay; assay type: functional; details: SNB-75, 48 h; how it was run: as §4
U-251 = experiment: Anticancer activity against human U251 cells after 48 hrs by sulforhodamine B assay; assay type: functional; details: U-251, 48 h; how it was run: as §4
LOX IMVI = experiment: Anticancer activity against human LOXIMVI cells after 48 hrs by sulforhodamine B assay; assay type: functional; how it was run: as §1
MDA-MB-435 = experiment: Anticancer activity against human MDA-MB-435 cells after 48 hrs by sulforhodamine B assay; assay type: functional; details: MDA-MB-435, 48 h; how it was run: as §1
SK-MEL-2 = experiment: Anticancer activity against human SK-MEL-2 cells after 48 hrs by sulforhodamine B assay; assay type: functional; details: SK-MEL-2, 48 h; how it was run: as §1
SK-MEL-5 = experiment: Anticancer activity against human SK-MEL-5 cells after 48 hrs by sulforhodamine B assay; assay type: functional; details: SK-MEL-5, 48 h; how it was run: as §1
OVCAR-4 = experiment: Anticancer activity against human OVCAR4 cells after 48 hrs by sulforhodamine B assay; assay type: functional; details: OVCAR-4, 48 h; how it was run: as §1
OVCAR-8 = experiment: Anticancer activity against human OVCAR8 cells after 48 hrs by sulforhodamine B assay; assay type: functional; details: OVCAR-8, 48 h; how it was run: as §1
NCI/ADR-RES = experiment: Anticancer activity against human NCI/ADR-RES cells after 48 hrs by sulforhodamine B assay; assay type: functional; how it was run: as §1
786-0 = experiment: Anticancer activity against human 786-0 cells after 48 hrs by sulforhodamine B assay; assay type: functional; details: 786-0, 48 h; how it was run: as §1
ACHN = experiment: Anticancer activity against human ACHN cells after 48 hrs by sulforhodamine B assay; assay type: functional; how it was run: as §1
RXF 393 = experiment: Anticancer activity against human RXF393 cells after 48 hrs by sulforhodamine B assay; assay type: functional; details: RXF 393, 48 h; how it was run: as §1
SN12C = experiment: Anticancer activity against human SN12C cells after 48 hrs by sulforhodamine B assay; assay type: functional; how it was run: as §1
UO-31 [7] = experiment: Anticancer activity against human UO31 cells after 48 hrs by sulforhodamine B assay; assay type: functional; details: UO-31, 48 h; how it was run: as §4
MCF7 [8] = experiment: Anticancer activity against human MCF7 cells after 48 hrs by sulforhodamine B assay; assay type: functional; details: MCF7, 48 h; how it was run: as §1
Hs-578T [9] = experiment: Anticancer activity against human Hs578T cells after 48 hrs by sulforhodamine B assay; assay type: functional; how it was run: as §1
BT-549 [10] = experiment: Anticancer activity against human BT549 cells after 48 hrs by sulforhodamine B assay; assay type: functional; details: BT-549, 48 h; how it was run: as §1
T47D [11] = experiment: Anticancer activity against human T47D cells after 48 hrs by sulforhodamine B assay; assay type: functional; how it was run: as §4
MDA-MB-468 [12] = experiment: Anticancer activity against human MDA-MB-468 cells after 48 hrs by sulforhodamine B assay; assay type: functional; details: MDA-MB-468, 48 h; how it was run: as §1
CCRF-CEM = experiment: Cytotoxicity against human CCRF-CEM cells; assay type: cell-based; how it was run: as §3
K562 = experiment: Cytotoxicity against human K562 cells; assay type: cell-based; how it was run: as §3
RPMI-8226 = experiment: Cytotoxicity against human RPMI8226 cells; assay type: cell-based; how it was run: as §3
A549 = experiment: Cytotoxicity against human A549 cells; assay type: cell-based; how it was run: as §3
HOP-62 = experiment: Cytotoxicity against human HOP62 cells; assay type: cell-based; how it was run: as §3

Structure (SMILES): Cc1ccc(C2=NNC(c3cc(Cc4ccc(O)c(C5CC(c6ccc(C)cc6)=NN5)c4)ccc3O)C2)cc1 (stereo not drawn)
- GI50 (HCT-15): 3.64 µM
- LC50 (UO-31 [1]): > 100 µM
- LC50 (MCF7 [2]): 71.8 µM
- LC50 (Hs-578T [3]): > 100 µM
- LC50 (BT-549 [4]): > 100 µM
- LC50 (T47D [5]): > 100 µM
- LC50 (MDA-MB-468 [6]): > 100 µM
- GI50 (SW-620): 7.96 µM
- GI50 (SNB-19): 6.89 µM
- GI50 (SNB-75): 4.98 µM
- GI50 (U-251): 5.84 µM
- GI50 (LOX IMVI): 7.38 µM
- GI50 (MDA-MB-435): 8.52 µM
- GI50 (SK-MEL-2): 5.9 µM
- GI50 (SK-MEL-5): 1.76 µM
- GI50 (OVCAR-4): 5.36 µM
- GI50 (OVCAR-8): 6.36 µM
- GI50 (NCI/ADR-RES): 7.39 µM
- GI50 (786-0): 8.39 µM
- GI50 (ACHN): 5.56 µM
- GI50 (RXF 393): 4.18 µM
- GI50 (SN12C): 8.84 µM
- GI50 (UO-31 [7]): 4.29 µM
- GI50 (MCF7 [8]): 3.3 µM
- GI50 (Hs-578T [9]): 5.58 µM
- GI50 (BT-549 [10]): 4.66 µM
- GI50 (T47D [11]): 4.61 µM
- GI50 (MDA-MB-468 [12]): 2.97 µM
- LC50 (CCRF-CEM): > 100 µM
- LC50 (K562): > 100 µM
- LC50 (RPMI-8226): > 100 µM
- LC50 (A549): > 100 µM
- LC50 (HOP-62): > 100 µM
